Laboratory results as given in ChEMBL document CHEMBL3351348, “Synthesis and biological evaluation of new simple indolic non peptidic HIV Protease inhibitors: the effect of different substitution patterns” (Bioorg Med Chem, 2014).

Experiment: Inhibition of HIV Protease using Abz-Thr-Ile-Nle-Phe(NO2)-Gln-Arg as fluorogenic substrate by fluorimetry
Set-up: species or system Human immunodeficiency virus
Conditions: not given; call rule not given here
Outline: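 Commercial HIV-PR at 10 nm final, in pH 5.5 MES buffer (100 mM MES/NaOH, 400 mM NaCl, 1 mM EDTA, 1 mM DTT), 25 °C thermostated cuvette. Substrate at 30 μM final. Excitation 325 nm, emission 420 nm. Enzyme added after 1.5 min and inhibitor (DMSO stock) after a further 1 min, then read 10 min. IC50 from initial rates over several inhibitor concentrations, at least three independent experiments.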

Structure (SMILES) | IC50
CC(C)CN(C[C@@H](O)CNc1ccc2[nH]ccc2c1)S(=O)(=O)c1ccc([N+](=O)[O-])cc1 | Not Active

Same assay, conditions: read-out: IC50

Structure (SMILES) | IC50 [µM]
CC(C)CN(C[C@@H](O)COc1ccc2[nH]ccc2c1)S(=O)(=O)c1ccc(N)cc1 | 12
COc1ccc(S(=O)(=O)N(CC(C)C)C[C@@H](O)COc2ccc3cc[nH]c3c2)cc1OC | 346
COc1ccc(S(=O)(=O)N(CC(C)C)C[C@@H](O)CNc2cccc3[nH]ccc23)cc1OC | 336
COc1ccc(S(=O)(=O)N(CC(C)C)C[C@@H](O)COC(=O)Nc2cccc3[nH]ccc23)cc1OC | 615
COc1ccc(S(=O)(=O)N(CC(C)C)C[C@@H](O)COc2cccc3[nH]ccc23)cc1OC | 336
CC(C)CN(C[C@@H](O)COc1cccc2[nH]ccc12)S(=O)(=O)c1ccc([N+](=O)[O-])cc1 | 346
CC(C)CN(C[C@@H](O)CNc1cccc2[nH]ccc12)S(=O)(=O)c1ccc([N+](=O)[O-])cc1 | 2630
CC(C)(C)NC(=O)[C@@H]1C[C@@H]2CCCC[C@@H]2CN1C[C@@H](O)COC(=O)Nc1cccc2[nH]ccc12 | 50
CC(C)(C)NC(=O)[C@@H]1C[C@@H]2CCCC[C@@H]2CN1C[C@@H](O)CNc1cccc2[nH]ccc12 | 157
CC(C)(C)NC(=O)[C@@H]1C[C@@H]2CCCC[C@@H]2CN1C[C@@H](O)CNc1ccc2[nH]ccc2c1 | 176
CC(C)(C)NC(=O)[C@@H]1C[C@@H]2CCCC[C@@H]2CN1C[C@@H](O)COC(=O)Nc1ccc2[nH]ccc2c1 | 606
CC(C)(C)NC(=O)[C@@H]1C[C@@H]2CCCC[C@@H]2CN1C[C@@H](O)COc1ccc2cc[nH]c2c1 | 138
COc1ccc(S(=O)(=O)N(CC(C)C)C[C@@H](O)COC(=O)Nc2ccc3[nH]ccc3c2)cc1OC | 1400
CC(C)CN(C[C@@H](O)COC(=O)Nc1cccc2[nH]ccc12)S(=O)(=O)c1ccc([N+](=O)[O-])cc1 | 72
CC(C)(C)NC(=O)[C@@H]1C[C@@H]2CCCC[C@@H]2CN1C[C@@H](O)COc1cccc2[nH]ccc12 | 24
COc1ccc(S(=O)(=O)N(CC(C)C)C[C@@H](O)COc2ccc3[nH]ccc3c2)cc1OC | 1
CC(C)CN(C[C@@H](O)COc1ccc2[nH]ccc2c1)S(=O)(=O)c1ccc([N+](=O)[O-])cc1 | 10
CC(C)CN(C[C@@H](O)COc1ccc2cc[nH]c2c1)S(=O)(=O)c1ccc([N+](=O)[O-])cc1 | 46
COc1ccc(S(=O)(=O)N(CC(C)C)C[C@@H](O)COC(=O)Nc2ccc3[nH]ccc3c2)cc1 | 8
CC(C)CN(C[C@@H](O)COC(=O)Nc1ccc2[nH]ccc2c1)S(=O)(=O)c1ccc([N+](=O)[O-])cc1 | 2
CC(C)(C)NC(=O)[C@@H]1C[C@@H]2CCCC[C@@H]2CN1C[C@@H](O)COc1ccc2[nH]ccc2c1 | 14
COc1ccc(S(=O)(=O)N(CC(C)C)C[C@@H](O)CNc2ccc3[nH]ccc3c2)cc1OC | 4400
